Laboratory results published in ChEMBL document CHEMBL1148022, “Discovery of new C3aR ligands. Part 2: amino-piperidine derivatives” (Bioorg Med Chem Lett, 2007).
Calls of active or inactive are those of the source. The rule behind the calls is not given here.

Tests used:
[1] = target: T1, C3a anaphylatoxin chemotactic receptor (Homo sapiens) (UniProt Q16581); assay: (§1) Displacement of [125I]C3a from human C3a receptor expressed in HMC1 cells co-expressing aequorin; assay type: cell-based
T1 sequence (whole entry): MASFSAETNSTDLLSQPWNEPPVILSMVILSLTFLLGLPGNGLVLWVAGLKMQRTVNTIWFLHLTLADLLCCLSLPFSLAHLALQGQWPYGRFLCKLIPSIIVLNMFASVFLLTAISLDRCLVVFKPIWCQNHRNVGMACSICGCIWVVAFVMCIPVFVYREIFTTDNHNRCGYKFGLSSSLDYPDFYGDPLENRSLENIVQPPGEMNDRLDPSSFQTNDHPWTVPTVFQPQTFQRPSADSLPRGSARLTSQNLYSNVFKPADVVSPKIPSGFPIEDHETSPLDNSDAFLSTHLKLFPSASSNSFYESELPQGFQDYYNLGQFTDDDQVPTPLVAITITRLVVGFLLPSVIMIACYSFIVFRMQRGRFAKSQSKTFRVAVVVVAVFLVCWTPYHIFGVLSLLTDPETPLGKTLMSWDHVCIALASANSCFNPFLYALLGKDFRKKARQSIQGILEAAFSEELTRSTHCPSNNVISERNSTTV
How it was run: (§2)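 Scintillation proximity assay used wheat germ agglutinin beads and membranes from HMC-1 cells co-expressing Aequorin and human C3aR. Test compound was added at various concentrations with 0.02 nM ¹²⁵I-C3a in 50 mM Tris/2 mM MgCl₂/0.5% BSA. Non-specific binding was defined with 1 nM C3a. Plates were incubated 3 h at rt and read by scintillation counting. Values are means of three experiments.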

[2] = target: T2, C3a anaphylatoxin chemotactic receptor (Homo sapiens, UniProt Q16581); assay: as §1; assay type: cell-based; how it was run: as §2
T2 sequence (Q16581 whole entry): T1 sequence (whole entry)

[3] = target: T2, C3a anaphylatoxin chemotactic receptor; assay: Agonist activity at human C3a receptor expressed in HMC1 cells co-expressing aequorin; assay type: functional, cell-based
How it was run: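 They were then diluted fourfold and held 1 h at 37 °C. Compound was injected at 1% DMSO final. Luminescence was recorded for 30 s right after injection. Maximal signal was set with 50 nM C3a.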

[4] = Clearance in rat microsomes; assay type: ADME, Liver, Microsome
[5] = Oral bioavailability in rat at 1 mg/kg; assay type: ADME, organism-based; settings: in vivo
How it was run: (§3)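 Male rats received a single oral or iv dose of 1 mg/kg.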

Hepatocyte = assay: Clearance in rat hepatocytes; assay type: ADME, cell-based, Liver
[6] = Elimination half life in rat at 1 mg/kg, iv and 1 mg/kg, po; assay type: ADME, organism-based; settings: in vivo; how it was run: as §3
[7] = Permeability across Caco-2 cells; assay type: ADME, cell-based; settings: human, read-out: permeability
[8] = target: T2, C3a anaphylatoxin chemotactic receptor; assay: Antagonist activity at human C3a receptor expressed in HMC1 cells co-expressing aequorin; assay type: functional, cell-based
How it was run: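 Aequorin/human C3aR HMC-1 cells were loaded with coelenterazine for 2 h. They were then plated and pre-treated with compound dilutions for 1 h at 37 °C, 1% DMSO. C3a agonist was then injected at 5 nM final. Light emission was the read-out.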

CL [4] [µL/min] | bioavailability [5] [%] | half-life [6] [min] | Structure (SMILES) | IC50 [2] [nM] | other results
 |  |  | O=C(NC1CCN(C(=O)CCc2ccncc2)CC1)C1c2cc(Cl)ccc2Oc2ccc(Cl)cc21 |  | Log IC50 [1]: inactive
 |  |  | O=C(NC1CCN(C(=O)CCc2cccnc2)CC1)C(c1ccccc1)C1CC=CC1 (stereo not drawn) | 3160 | 
609 | 0 | 18 | O=C(NC1CCN(C(=O)CCc2cccnc2)CC1)C(c1cc(F)c(F)c(F)c1)C1CCCCC1 (stereo not drawn) | 100 | EC50 [3]: 794 nM; CL (Hepatocyte): 17 µL/min
 |  |  | O=C(NC1CCN(C(=O)CCc2ccccc2F)CC1)C(c1ccccc1)C1CCCCC1 (stereo not drawn) | 2000 | 
 |  |  | Cc1ccc(C(C(=O)NC2CCN(C(=O)CCc3cccnc3)CC2)C2CCCCC2)cc1 (stereo not drawn) | 794 | 
175 | 3 | 18 | Cc1cncc(/C=C/C(=O)N2CCC(NC(=O)C(c3ccccc3)C3CCCCC3)CC2)c1 (stereo not drawn) | 50100 | CL (Hepatocyte): 21 µL/min; Papp [7]: 7.9 ×10⁻⁶ cm/s
170 | 2 | 18 | O=C(NC1CCN(C(=O)CCc2cccnc2)CC1)C(c1ccccc1)C1CCC(F)(F)CC1 (stereo not drawn) | 631 | Papp [7]: 16 ×10⁻⁶ cm/s
500 | 1 | 42 | O=C(NC1CCN(C(=O)CCc2cccnc2)CC1)C(CC1CCCCC1)c1ccccc1 (stereo not drawn) | 794 | CL (Hepatocyte): 44 µL/min
500 | 5 | 6 | O=C(NC1CCN(C(=O)CCc2cccnc2)CC1)C(c1ccccc1)c1ccccc1 | 12600 | IC50 [8]: 3160 nM; CL (Hepatocyte): 21 µL/min; Papp [7]: 8.5 ×10⁻⁶ cm/s
 |  |  | O=C(NC1CCN(C(=O)CCc2cccnc2)CC1)/C(=C/C1CCCCC1)c1ccccc1 | 25100 | 
585 | 9 | 30 | O=C(NC1CCN(C(=O)CCc2cccnc2)CC1)C(c1ccc2ccccc2c1)C1CCCCC1 (stereo not drawn) | 794 | EC50 [3]: 1580 nM
 |  |  | O=C(NC1CCN(C(=O)CCc2cccnc2)CC1)C(c1ccc(F)cc1)C1CCCCC1 (stereo not drawn) | 158 | 
 |  |  | CC1(C)CCC(C(C(=O)NC2CCN(C(=O)CCc3cccnc3)CC2)c2ccccc2)CC1 (stereo not drawn) | 1000 | 
675 | 6 | 12 | O=C(NC1CCN(C(=O)CCc2cccnc2)CC1)C(C1CCCCC1)C1CCCCC1 | 1000 | 
 |  |  | O=C(NC1CCN(C(=O)CCc2cccnc2)CC1)C(c1ccccc1)C1CCCCC1 (single isomer, unassigned; epimer B) | 316 | 
238 | 7 | 18 | O=C(NC1CCN(C(=O)/C=C/c2cccnc2)CC1)C(c1ccccc1)C1CCCCC1 (stereo not drawn) | 1000 | CL (Hepatocyte): 26 µL/min; Papp [7]: 8.5 ×10⁻⁶ cm/s
 |  |  | CC1(C)CC(C(C(=O)NC2CCN(C(=O)CCc3cccnc3)CC2)c2ccccc2)CC(C)(C)C1 (stereo not drawn) | 63100 | 
 |  |  | O=C(NC1CCN(C(=O)CCc2ccccn2)CC1)C1c2cc(Cl)ccc2Oc2ccc(Cl)cc21 |  | Log IC50 [1]: inactive

CL [4] [µL/min] | bioavailability [5] [%] | half-life [6] [min] | Structure (SMILES) | IC50 [2] [nM] | other results
 |  |  | O=C(NC1CCN(C(=O)CCc2cccnc2)CC1)C1c2ccccc2Cc2ccccc21 | 79400 | 
500 | 0 | 18 | O=C(NC1CCN(C(=O)CCc2cccnc2)CC1)C(c1ccc(Cl)cc1)C1CCCCC1 (stereo not drawn) | 200 | CL (Hepatocyte): 28 µL/min; Papp [7]: 10 ×10⁻⁶ cm/s
 |  |  | O=C(NC1CCN(C(=O)Cc2cccc(F)c2F)CC1)C(c1ccccc1)C1CCCCC1 (stereo not drawn) | 10000 | 
 |  |  | Cc1ccccc1C(C(=O)NC1CCN(C(=O)CCc2cccnc2)CC1)C1CCCCC1 (stereo not drawn) | 2510 | 
 |  |  | O=C(NC1CCN(C(=O)CCc2cccnc2)CC1)C(c1ccsc1)C1CCCCC1 (stereo not drawn) | 200 | 
 |  |  | O=C(NC1CCN(C(=O)CCc2cccnc2)CC1)C(c1ccccc1)C1CCCC1 (stereo not drawn) | 794 | 
 |  |  | Cc1cccc(C(C(=O)NC2CCN(C(=O)CCc3cccnc3)CC2)C2CCCCC2)c1 (stereo not drawn) | 79.4 | 
175 | 0 | 24 | O=C(NC1CCN(C(=O)CCc2cccnc2)CC1)C(c1ccc(Cl)cc1)c1ccc(Cl)cc1 | 20000 | Papp [7]: 6.3 ×10⁻⁶ cm/s
 |  |  | O=C(NC1CCN(C(=O)CCc2cccnc2)CC1)C(c1ccc([N+](=O)[O-])cc1)C1CCCCC1 (stereo not drawn) | 316 | 
 |  |  | O=C(NC1CCN(C(=O)CCc2cccnc2)CC1)C1c2cc(Cl)ccc2Oc2ccc(Cl)cc21 | 1580 | IC50 [8]: 631 nM
 |  |  | O=C(NC1CCN(C(=O)CCc2cccnc2)CC1)C(c1ccccc1)C1CCCCC1 (single isomer, unassigned; epimer A) | 5010 | 
 |  |  | O=C(NC1CCN(C(=O)/C=C/c2ccccc2F)CC1)C(c1ccccc1)C1CCCCC1 (stereo not drawn) | 12600 | 
 |  |  | COc1ccc(C(C(=O)NC2CCN(C(=O)CCc3cccnc3)CC2)C2CCCCC2)cc1 (stereo not drawn) | 631 | 
 |  |  | O=C(NC1CCN(C(=O)CCc2cccnc2F)CC1)C(c1ccccc1)C1CCCCC1 (stereo not drawn) | 31.6 | EC50 [3]: 200 nM
782 | 0 | 18 | O=C(NC1CCN(C(=O)CCc2ccc(F)nc2)CC1)C(c1ccccc1)C1CCCCC1 (stereo not drawn) | 1260 | Papp [7]: 19 ×10⁻⁶ cm/s
 |  |  | Cc1cc(C)cc(C(C(=O)NC2CCN(C(=O)CCc3cccnc3)CC2)C2CCCCC2)c1 (stereo not drawn) | 126 | 
500 | 5 | 12 | O=C(NC1CCN(C(=O)CCc2cccnc2)CC1)C(c1ccccc1)C1CCCCC1 (stereo not drawn) | 794 | EC50 [3]: 2000 nM; CL (Hepatocyte): 33 µL/min; Papp [7]: 12 ×10⁻⁶ cm/s
 |  |  | COc1ncccc1CCC(=O)N1CCC(NC(=O)C(c2ccccc2)C2CCCCC2)CC1 (stereo not drawn) | 15800 | 
